SMILES strings stand for the structures. In brackets after ≈: the same amount, converted by molar mass.

Type in all cases: functional
The species named for assay [1] is Mus musculus. Put plainly: In vitro inhibition of interleukin-2 (IL-2) production induced by stimulating lymphocytes derived from mouse spleens with the […]. To be noted: Spleen. The method, boiled down: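 Compounds added with concanavalin A to the primary culture; supernatants collected at 48 h. IL-2 content measured by growth of IL-2-dependent CTLL cells, read as tritiated thymidine incorporation after 48 h. IC50 determined, with cyclosporin A run in parallel.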

Assay [2] is filed under the species Mus musculus. Nature of the assay: In vitro efficacy on humoral immune response by Mishell-Dutton assay (MD). The method, boiled down: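 Spleen lymphocytes from female OF1 mice (ca. 10 x 10^6) cultured 3 days with sheep erythrocytes (ca. 30 x 10^6) and test compound. Cells then plated on agar with fresh erythrocytes; plaques form by complement lysis. Read-out is the count of antibody-producing plaque-forming cells. Cyclosporin A run in parallel.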

Assay [3] is filed under the species Mus musculus. Put plainly: In vitro efficacy to suppress lymphocyte proliferation as measured by the incorporation of a labeled precursor ([3H]- thymidine) into DNA in Mixed Lymphocyte reaction (MLR). The essentials:
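Cells from spleens of female CBA mice aged 8–10 weeks (ca. 5 x 10^5). Compounds made up at 20 mg/mL in 9:1 (v/v) ethanol/Tween 80, then diluted in saline before adding to medium. Four concentrations per compound across 1.8–1000 ng/mL, in triplicate cultures. IC50 is the calculated concentration giving 50% inhibition of proliferation. Cyclosporin A run in parallel as control.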

In the case of `C/C=C/C[C@@H](C)[C@@H](O)[C@H]1C(=O)N[C@@H](CC)C(=O)N(C)CC(=O)N(C)[C@@H](CC(C)C)C(=O)N[C@@H](C(C)C)C(=O)N(C)[C@@H](CC(C)C)C(=O)N[C@@H](C)C(=O)N[C@H](COCCNS(=O)(=O)c2cccc3c(N(C)C)cccc23)C(=O)N(C)[C@@H](CC(C)C)C(=O)N(C)[C@@H](CC(C)C)C(=O)N(C)[C@@H](C(C)C)C(=O)N1C`, the IC50 (commonly the point on the concentration scale where inhibition reaches its midpoint) was determined as 0.057 mg/L (≈ 0.0381 µM) in the assay listed under Mus musculus [1], 0.048 mg/L (≈ 0.0321 µM) in the assay listed under Mus musculus [2] and 0.11 mg/L (≈ 0.0736 µM) in the assay filed under Mus musculus [3].

Consider `C/C=C/C[C@@H](C)[C@@H](O)[C@H]1C(=O)N[C@@H](CC)C(=O)N(C)CC(=O)N(C)[C@@H](CC(C)C)C(=O)N[C@@H](C(C)C)C(=O)N(C)[C@@H](CC(C)C)C(=O)N[C@@H](C)C(=O)N[C@H](COCC(=O)OC(C)(C)C)C(=O)N(C)[C@@H](CC(C)C)C(=O)N(C)[C@@H](CC(C)C)C(=O)N(C)[C@@H](C(C)C)C(=O)N1C`, for which the IC50 in the assay listed under Mus musculus [1] was greater than 1 mg/L; in the assay filed under Mus musculus [2] it was 0.41 mg/L (≈ 0.308 µM); in the assay filed under Mus musculus [3], 0.24 mg/L (≈ 0.18 µM).

`C/C=C/C[C@@H](C)[C@@H](O)[C@H]1C(=O)N[C@@H](CC)C(=O)N(C)CC(=O)N(C)[C@@H](CC(C)C)C(=O)N[C@@H](C(C)C)C(=O)N(C)[C@@H](CC(C)C)C(=O)N[C@@H](C)C(=O)N[C@H](COCC(=O)O)C(=O)N(C)[C@@H](CC(C)C)C(=O)N(C)[C@@H](CC(C)C)C(=O)N(C)[C@@H](C(C)C)C(=O)N1C`: the IC50 was determined as 0.53 mg/L (≈ 0.415 µM) in the assay filed under Mus musculus [1], 0.48 mg/L (≈ 0.376 µM) in the assay listed under Mus musculus [2] and 0.44 mg/L (≈ 0.345 µM) in the assay filed under Mus musculus [3].

`C/C=C/C[C@@H](C)[C@@H](O)[C@H]1C(=O)N[C@@H](CC)C(=O)N(C)CC(=O)N(C)[C@@H](CC(C)C)C(=O)N[C@@H](C(C)C)C(=O)N(C)[C@@H](CC(C)C)C(=O)N[C@@H](C)C(=O)N[C@H](COC)C(=O)N(C)[C@@H](CC(C)C)C(=O)N(C)[C@@H](CC(C)C)C(=O)N(C)[C@@H](C(C)C)C(=O)N1C`: the IC50 was 0.024 mg/L (≈ 0.0195 µM) in the assay filed under Mus musculus [1], less than 0.01 mg/L in the assay listed under Mus musculus [2] and less than 0.008 mg/L in the assay listed under Mus musculus [3].

Regarding `C/C=C/C[C@@H](C)[C@@H](O)[C@H]1C(=O)N[C@@H](CC)C(=O)N(C)CC(=O)N(C)[C@@H](CC(C)C)C(=O)N[C@@H](C(C)C)C(=O)N(C)[C@@H](CC(C)C)C(=O)N[C@@H](C)C(=O)N[C@H](COCc2ccccc2)C(=O)N(C)[C@@H](CC(C)C)C(=O)N(C)[C@@H](CC(C)C)C(=O)N(C)[C@@H](C(C)C)C(=O)N1C`, the IC50 is 0.095 mg/L (≈ 0.0726 µM) in the assay listed under Mus musculus [1], 0.46 mg/L (≈ 0.351 µM) in the assay listed under Mus musculus [2] and 0.25 mg/L (≈ 0.191 µM) in the assay filed under Mus musculus [3].

In the case of `C=C(COC[C@H]1NC(=O)[C@H](C)NC(=O)[C@H](CC(C)C)N(C)C(=O)[C@H](C(C)C)NC(=O)[C@H](CC(C)C)N(C)C(=O)CN(C)C(=O)[C@H](CC)NC(=O)[C@H]([C@H](O)[C@H](C)C/C=C/C)N(C)C(=O)[C@H](C(C)C)N(C)C(=O)[C@H](CC(C)C)N(C)C(=O)[C@H](CC(C)C)N(C)C1=O)C(=O)OC`, the IC50 in the assay listed under Mus musculus [1] turned out to be 0.1 mg/L (≈ 0.0759 µM); in the assay filed under Mus musculus [2] it was 0.016 mg/L (≈ 0.0122 µM); in the assay listed under Mus musculus [3], 0.04 mg/L (≈ 0.0304 µM).

`C/C=C/C[C@@H](C)[C@@H](O)[C@H]1C(=O)N[C@@H](CC)C(=O)N(C)CC(=O)N(C)[C@@H](CC(C)C)C(=O)N[C@@H](C(C)C)C(=O)N(C)[C@@H](CC(C)C)C(=O)N[C@@H](C)C(=O)N[C@H](COCCC2OCCO2)C(=O)N(C)[C@@H](CC(C)C)C(=O)N(C)[C@@H](CC(C)C)C(=O)N(C)[C@@H](C(C)C)C(=O)N1C`: the IC50 was 0.086 mg/L (≈ 0.0652 µM) in the assay filed under Mus musculus [1], 0.105 mg/L (≈ 0.0796 µM) in the assay filed under Mus musculus [2] and 0.117 mg/L (≈ 0.0887 µM) in the assay listed under Mus musculus [3].

Consider `C=C(CO)COC[C@H]1NC(=O)[C@H](C)NC(=O)[C@H](CC(C)C)N(C)C(=O)[C@H](C(C)C)NC(=O)[C@H](CC(C)C)N(C)C(=O)CN(C)C(=O)[C@H](CC)NC(=O)[C@H]([C@H](O)[C@H](C)C/C=C/C)N(C)C(=O)[C@H](C(C)C)N(C)C(=O)[C@H](CC(C)C)N(C)C(=O)[C@H](CC(C)C)N(C)C1=O`, for which the IC50 in the assay listed under Mus musculus [1] is 0.048 mg/L (≈ 0.0372 µM); in the assay filed under Mus musculus [2] it was 0.032 mg/L (≈ 0.0248 µM); in the assay listed under Mus musculus [3], less than 0.008 mg/L.

`C/C=C/C[C@@H](C)[C@@H](O)[C@H]1C(=O)N[C@@H](CC)C(=O)N(C)CC(=O)N(C)[C@@H](CC(C)C)C(=O)N[C@@H](C(C)C)C(=O)N(C)[C@@H](CC(C)C)C(=O)N[C@@H](C)C(=O)N[C@H](CO)C(=O)N(C)[C@@H](CC(C)C)C(=O)N(C)[C@@H](CC(C)C)C(=O)N(C)[C@@H](C(C)C)C(=O)N1C`: the IC50 in the assay listed under Mus musculus [1] is less than 0.008 mg/L; in the assay filed under Mus musculus [2] it was 0.026 mg/L (≈ 0.0213 µM); in the assay filed under Mus musculus [3] it was less than 0.008 mg/L.

In the case of `C/C=C/C[C@@H](C)[C@@H](O)[C@H]1C(=O)N[C@@H](CC)C(=O)N(C)CC(=O)N(C)[C@@H](CC(C)C)C(=O)N[C@@H](C(C)C)C(=O)N(C)[C@@H](CC(C)C)C(=O)N[C@@H](C)C(=O)N[C@H](COCCOC(C)=O)C(=O)N(C)[C@@H](CC(C)C)C(=O)N(C)[C@@H](CC(C)C)C(=O)N(C)[C@@H](C(C)C)C(=O)N1C`, the IC50 came out at 0.012 mg/L (≈ 0.0092 µM) in the assay filed under Mus musculus [1], 0.028 mg/L (≈ 0.0215 µM) in the assay listed under Mus musculus [2] and 0.018 mg/L (≈ 0.0138 µM) in the assay filed under Mus musculus [3].

With `C=C(CCl)COC[C@H]1NC(=O)[C@H](C)NC(=O)[C@H](CC(C)C)N(C)C(=O)[C@H](C(C)C)NC(=O)[C@H](CC(C)C)N(C)C(=O)CN(C)C(=O)[C@H](CC)NC(=O)[C@H]([C@H](O)[C@H](C)C/C=C/C)N(C)C(=O)[C@H](C(C)C)N(C)C(=O)[C@H](CC(C)C)N(C)C(=O)[C@H](CC(C)C)N(C)C1=O`, the results for the IC50 in the assay filed under Mus musculus [1], in the assay listed under Mus musculus [2] and in the assay listed under Mus musculus [3] were greater than 0.1 mg/L, 0.23 mg/L (≈ 0.176 µM) and 0.27 mg/L (≈ 0.207 µM), respectively.

With `C/C=C/C[C@@H](C)[C@@H](O)[C@H]1C(=O)N[C@@H](CC)C(=O)N(C)CC(=O)N(C)[C@@H](CC(C)C)C(=O)N[C@@H](C(C)C)C(=O)N(C)[C@@H](CC(C)C)C(=O)N[C@@H](C)C(=O)N[C@H](COCCN)C(=O)N(C)[C@@H](CC(C)C)C(=O)N(C)[C@@H](CC(C)C)C(=O)N(C)[C@@H](C(C)C)C(=O)N1C`, the IC50 was determined as 0.38 mg/L (≈ 0.301 µM) in the assay listed under Mus musculus [1], 0.095 mg/L (≈ 0.0753 µM) in the assay filed under Mus musculus [2] and 0.22 mg/L (≈ 0.174 µM) in the assay filed under Mus musculus [3].

For `C#CCOC[C@H]1NC(=O)[C@H](C)NC(=O)[C@H](CC(C)C)N(C)C(=O)[C@H](C(C)C)NC(=O)[C@H](CC(C)C)N(C)C(=O)CN(C)C(=O)[C@H](CC)NC(=O)[C@H]([C@H](O)[C@H](C)C/C=C/C)N(C)C(=O)[C@H](C(C)C)N(C)C(=O)[C@H](CC(C)C)N(C)C(=O)[C@H](CC(C)C)N(C)C1=O`, the IC50 in the assay filed under Mus musculus [1] was found to be 0.09 mg/L (≈ 0.0716 µM); in the assay listed under Mus musculus [2], 0.036 mg/L (≈ 0.0286 µM); in the assay filed under Mus musculus [3], 0.072 mg/L (≈ 0.0573 µM).

For the molecule `C/C=C/C[C@@H](C)[C@@H](O)[C@H]1C(=O)N[C@@H](CC)C(=O)N(C)CC(=O)N(C)[C@@H](CC(C)C)C(=O)N[C@@H](C(C)C)C(=O)N(C)[C@@H](CC(C)C)C(=O)N[C@@H](C)C(=O)N[C@H](COCC(N)=O)C(=O)N(C)[C@@H](CC(C)C)C(=O)N(C)[C@@H](CC(C)C)C(=O)N(C)[C@@H](C(C)C)C(=O)N1C`, the IC50 is 0.07 mg/L (≈ 0.0549 µM) in the assay filed under Mus musculus [1], 0.063 mg/L (≈ 0.0494 µM) in the assay filed under Mus musculus [2] and 0.064 mg/L (≈ 0.0502 µM) in the assay listed under Mus musculus [3].

For the molecule `C=C(COC[C@H]1NC(=O)[C@H](C)NC(=O)[C@H](CC(C)C)N(C)C(=O)[C@H](C(C)C)NC(=O)[C@H](CC(C)C)N(C)C(=O)CN(C)C(=O)[C@H](CC)NC(=O)[C@H]([C@H](O)[C@H](C)C/C=C/C)N(C)C(=O)[C@H](C(C)C)N(C)C(=O)[C@H](CC(C)C)N(C)C(=O)[C@H](CC(C)C)N(C)C1=O)CO[Si](C)(C)C(C)(C)C`, the figures for the IC50 in the assay filed under Mus musculus [1], in the assay filed under Mus musculus [2] and in the assay listed under Mus musculus [3] were greater than 1 mg/L, greater than 1 mg/L and 0.45 mg/L (≈ 0.321 µM), respectively.

Source of the values: ChEMBL document CHEMBL1128374, “Preparation and in vitro activities of ethers of [D-serine]8-cyclosporin” (J Med Chem, 1995).
